Measurements of several laboratories.
pIC50: −log10 of the molar value.

Structure (SMILES)	cell line	read-out	mode	method	time	setting	pIC50
CCCCCC/N=C1\c2cc(C(N)=O)nc3c(N)c(Cl)c(N)c(c23)N1C	Calu-3	cell growth or viability	–	–	–	–	6.07
N[C@@H](CC(=O)N1CCN(C(c2ccc(F)cc2)c2ccc(F)cc2)CC1)C(=O)N1Cc2ccccc2C1	NOMO-1	cell growth or viability	–	ATP luminescence	48 h	–	5.33
O=C(/C=C/c1ccc2c(=O)n(CC3CCCCC3)cnc2c1)NO	SW-620	cell growth or viability	–	SRB	48 h	–	5.84
COc1ccc(-c2nc3ccc(C)cc3[nH]2)cc1O	MCF7	cell growth or viability	–	MTT	48 h	–	4.63
O=C(/C=C/c1ccc2ncn(CC3CCCC3)c(=O)c2c1)NO	SW-620	cell growth or viability	–	SRB	48 h	–	5.92
CC(C)[C@H](N)c1nc2cc(-c3ccncc3F)sc2c(=O)[nH]1	CAPAN-1	cell growth or viability	–	MTT	–	–	7.31
CCCCCCCCCCCC(=O)Oc1c(C)c(O)c(C(=O)/C=C/c2ccccc2)c(OC)c1C	FaDu	cell growth or viability	–	SRB	72 h	–	< 4.30
N#Cc1cc([N+](=O)[O-])c2sc(C(N)=O)[n+]([O-])c2c1	THP-1	TNF-α release	inhibitor	–	17 h	LPS-stimulated	5.53
Nc1c2c(nc3ccccc13)CCCC2O (stereo not shown)	FaDu	cell growth or viability	–	–	72 h	–	< 4.70
COc1c2c(cc3c1OCO3)[C@]13C=C[C@H](OC)C[C@H]1N(C2)C[C@H]3OC(=O)c1cccc(C)c1	SAOS-2	cell growth or viability	–	WST-1	–	–	< 5.00
CC(=O)O[C@H]1C(=O)[C@@]2(C)[C@H]([C@H](OC(=O)c3ccccc3)[C@]3(O)C[C@H](OC(=O)[C@H](O)[C@@H](NC(=O)c4ccccc4)c4ccccc4)C(C)=C1C3(C)C)[C@]1(OC(C)=O)CO[C@@H]1C[C@@H]2O	MCF7	cell growth or viability	–	MTT	–	–	5.63
Nc1nc(Nc2ccccc2)nc2c1ncn2[C@@H]1O[C@H](CO)[C@@H](O)[C@H]1O	FaDu	cell growth or viability	–	–	72 h	–	< 4.70
Cc1ccc2nc(-c3ccco3)n(Cc3ccccc3)c2c1	MCF7	cell growth or viability	–	MTT	–	–	4.38
O=c1cc(-c2ccc(O)c(O)c2)oc2cc(O)cc(O)c12	HEp-2	cell growth or viability	–	WST-1	48 h	–	4.97
CC(NCCc1ccc(O)cc1)C(O)c1ccc(O)cc1 (stereo not shown)	THP-1	TNF-α release	inhibitor	–	17 h	LPS-stimulated	5.46
CC(=O)O[C@H]1C(=O)[C@@]2(C)[C@H]([C@H](OC(=O)c3ccccc3)[C@]3(O)C[C@H](OC(=O)[C@H](O)[C@@H](NC(=O)c4ccccc4)c4ccccc4)C(C)=C1C3(C)C)[C@]1(OC(C)=O)CO[C@@H]1C[C@@H]2O	Panc02	cell growth or viability	–	CCK-8	72 h	–	7.08
CC1(C)CC[C@]2(C)CC[C@]3(C)C(=CC[C@@H]4[C@@]5(C)CC[C@H](O)C(C)(C)[C@@H]5CC[C@]43C)[C@@H]2C1	HEp-2	cell growth or viability	–	WST-1	48 h	–	4.07
CC(C)C(=O)SCCCCCCC(=O)Nc1nc(-c2ccccc2)cs1	FaDu	cell growth or viability	–	–	72 h	–	5.37
C=CCn1c(-c2ccc(Cl)cc2)nc2ccccc21	MCF7	cell growth or viability	–	MTT	–	–	4.10
O=C(/C=C/c1ccc2c(=O)n(Cc3cccc(F)c3)cnc2c1)NO	SW-620	cell growth or viability	–	SRB	48 h	–	5.78
CC(C)NCC(O)c1cc(O)cc(O)c1 (stereo not shown)	THP-1	TNF-α release	inhibitor	–	17 h	LPS-stimulated	6.22
CC[C@@]1(O)C(=O)OCc2c1cc1n(c2=O)Cc2cc3ccccc3nc2-1	P388	cell growth or viability	–	MTT	96 h	–	8.40

Structure (SMILES)	cell line	read-out	mode	method	time	setting	pIC50
CC(C)c1ccccc1S(=O)(=O)c1cc(N)c2ncccc2c1[N+](=O)[O-]	FaDu	cell growth or viability	–	–	72 h	–	< 4.70
CN1/C(=N/c2ccc(Cl)cc2)c2cc(C(N)=O)nc3c(N)c(Cl)c(N)c1c23	Calu-3	cell growth or viability	–	–	–	–	4.98
CCN(CC)CCOC(=O)C1(c2ccc([N+](=O)[O-])cc2)CCCC1	FaDu	cell growth or viability	–	–	72 h	–	< 4.70
COc1cc(C2Oc3cc([C@H]4Oc5cc(O)cc(O)c5C(=O)[C@@H]4O)ccc3OC2CO)ccc1O (stereo partly shown)	HepaRG	cell growth or viability	–	MTT	24 h	–	3.85
O=C(/C=C/c1ccc(O)c(O)c1)O[C@@H]1C[C@](O)(C(=O)O)C[C@@H](O)[C@H]1O	HEp-2	cell growth or viability	–	WST-1	48 h	–	5.29
CC(C)NCC(O)c1ccc(O)c(O)c1 (racemic)	THP-1	TNF-α release	inhibitor	–	17 h	LPS-stimulated	7.80
COc1ccc(C(=O)O[C@@H]2CN3Cc4c(cc5c(c4OC)OCO5)[C@@]24C=C[C@H](OC)C[C@@H]34)cc1OC	SAOS-2	cell growth or viability	–	WST-1	–	–	5.68
COc1ccc(-c2nc3ccc(C)cc3[nH]2)cc1OC	MCF7	cell growth or viability	–	MTT	48 h	–	< 4.00
COc1cc(Nc2nccc(-c3cnn4nc(OC)ccc34)n2)cc(C(F)(F)F)c1	J82	cell growth or viability	–	ATP luminescence	–	–	6.07
CCCn1cnc2cc(/C=C/C(=O)NO)ccc2c1=O	SW-620	cell growth or viability	–	SRB	48 h	–	5.87
CC(C)C[C@H](NC(=O)[C@H](Cc1ccccc1)NC(=O)c1cnccn1)B(O)O	SK-MEL3	cell growth or viability	–	ATP luminescence	–	–	8.00
CC(=O)CC(c1ccccc1)c1c(O)c2ccccc2oc1=O (stereo not shown)	FaDu	cell growth or viability	–	–	72 h	–	< 4.70
COc1ccc(-c2nc3ccccc3n2Cc2ccccc2)cc1OC	MCF7	cell growth or viability	–	MTT	–	–	4.65
CC(C)[C@H](N)C(=O)N1CCC[C@H]1B(O)O	NOMO-1	cell growth or viability	–	ATP luminescence	48 h	–	6.78
NCCc1ccc(O)c(O)c1	FaDu	cell growth or viability	–	–	72 h	–	< 4.70
CC(CCc1ccc(O)cc1)NCCc1ccc(O)c(O)c1 (stereo not shown)	THP-1	TNF-α release	inhibitor	ELISA	17 h	LPS-stimulated	7.05
Clc1ccc(-c2nc3ccccc3[nH]2)cc1Cl	MCF7	cell growth or viability	–	MTT	48 h	–	4.96
COc1c(C)c(OC)c2c(c1C)OC(c1ccccc1)CC2=O (stereo not shown)	FaDu	cell growth or viability	–	SRB	72 h	–	< 4.30
O=c1[nH]cc(F)c(=O)[nH]1	HEp-2	cell growth or viability	–	WST-1	48 h	–	5.03
O=C1Nc2ccc(Cl)cc2[C@@](C#CC2CC2)(C(F)(F)F)O1	FaDu	cell growth or viability	–	–	72 h	–	< 4.70
CCn1cnc2ccc(/C=C/C(=O)NO)cc2c1=O	SW-620	cell growth or viability	–	SRB	48 h	–	5.17
